For data set [1], the system named is Leishmania major. As to the kind of experiment: Antiparasitic activity against amastigotes of delta-null mutant Leishmania major AP3 after 3 days by Alamar blue assay. Particulars: AP3, 72 h; call rule not given here. The format is functional, organism-based.
Data set [2] concerns Leishmania donovani. The experiment in a line: Drug uptake in 1 mM N-ethylmaleimde pretreated Leishmania donovani at 5 uM after 15 mins by liquid scintillation counting. It is filed as ADME, organism-based. As to conditions: in vivo, 0.25 h. The procedure, abridged:
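Parasites were treated with 1 mM NEM for 15 min on ice, then resuspended in fresh HBS. Cells at 2 × 10^7/ml were given 5 μM [14C]sitamaquine for 15 min at 28°C. Washing was 10 min on ice in PBS with 100 μM sitamaquine, then twice in PBS. Lysates in 1% Triton X-100 were read by scintillation counting, with Bradford protein.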

Data set [3] has as its system Leishmania major. As to the kind of experiment: Drug uptake in AP3-complemented Leishmania major MHOM/JL/80/Friedlin at 5 uM for 15 mins by liquid scintillation counting. It is filed as ADME, organism-based. As to conditions: in vivo, 0.25 h. The method, boiled down:
(§1)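 PBS-washed parasites at 2 × 10^7/ml in HBS (pH 7) were incubated with 5 μM [14C]sitamaquine for 15 min at 28°C or 4°C. Washing was 10 min on ice in PBS or PBS with 100 μM unlabeled sitamaquine, then twice in PBS. Cell-associated radioactivity in 1% Triton X-100 lysates was counted by liquid scintillation and related to Bradford protein.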

Data set [4] concerns Leishmania major. The experiment in a line: Antiparasitic activity against wild type amastigotes of Leishmania major AP3-complemented after 3 days by Alamar blue assay. The format is functional, organism-based. Particulars: 72 h.
The subject of data set [5] is Leishmania major. As to the kind of experiment: Drug uptake in Leishmania major MHOM/JL/80/Friedlin AP3delta-null mutant at 5 uM for 15 mins by liquid scintillation counting. The format is ADME, organism-based. Particulars: in vivo, 0.25 h. The procedure, abridged: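 Promastigotes from 48-h cultures were washed in PBS and resuspended at 2 × 10^7/ml in HEPES-buffered saline, pH 7. They were exposed to 5 μM [14C]sitamaquine for 15 min, chilled on ice, then washed 10 min on ice in PBS with 100 μM unlabelled sitamaquine and twice more in PBS. Pellets were lysed in 1% Triton X-100. Scintillation counts were normalised to Bradford protein.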

Data set [6] deals with Leishmania donovani. As to the kind of experiment: Drug uptake in Leishmania donovani at 10 uM for 10 mins by flow cytometry in presence of 20 mM NH4Cl acidic organelles alkalinization inducer. The format is ADME, organism-based. As to conditions: in vivo.
The subject of data set [7] is Leishmania tropica. As to the kind of experiment: Drug uptake in Leishmania tropica MHOM/SU/74/SAF-K27 assessed as reduction in fluorescence of LysoTracker Green by Flow cytometry analysis. It is filed as ADME, organism-based. As to conditions: in vivo. The procedure, abridged:
(§2)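 Promastigotes at 4 × 10^6 cells/ml were loaded with 100 nM LysoTracker Green DND-26 in HBS for 10 min at 28°C. They were then exposed to 1, 10 or 30 μM sitamaquine for 15 min at 28°C, washed and resuspended in PBS. Flow cytometry used 488 nm excitation and 515–545 nm emission after gating out dead cells and debris. Signal expressed as % of untreated.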

Data set [8] deals with Leishmania donovani. The experiment in a line: Drug uptake in Leishmania donovani at 10 uM for 10 mins by flow cytometry in presence of nigericin. It is filed as ADME, organism-based. Particulars: in vivo.
For the next data set, the system named is Leishmania mexicana. As to the kind of experiment: Antiparasitic activity against Leishmania mexicana M9012 after 3 days by Alamar blue assay. Particulars: M9012, 72 h. It is filed as functional, organism-based. The procedure, abridged: (§3)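 Promastigotes grown at 28°C in RPMI 1640-modified medium with 20% heat-inactivated FBS and harvested after 48 h of growth. Exposed to increasing sitamaquine concentrations for 72 h at 28°C. Growth read by Alamar Blue fluorescence (excitation 530 nm, emission 585 nm). EC50 taken as the concentration giving 50% growth inhibition. Run three times in duplicate.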

The test system of data set [9] is Leishmania donovani. The experiment in a line: Drug uptake in Leishmania donovani at 5 uM after 15 mins at 4 degC by liquid scintillation counting. The format is ADME, organism-based. Particulars: in vivo, 0.25 h. The procedure, abridged: as §1
For data set [10], the system named is Leishmania donovani. The experiment in a line: Antiparasitic activity against Leishmania donovani MHOM/ET/67/L82 after 3 days by Alamar blue assay. The format is functional, organism-based. Particulars: MHOM/ET/67/L82, 72 h. The method, boiled down:
as §3

In data set [11] the test system is Leishmania tropica. The experiment in a line: Antiparasitic activity against Leishmania tropica MHOM/SU/60/LCR-L39 after 3 days by Alamar blue assay. The format is functional, organism-based. Particulars: MHOM/SU/60/LCR-L39, 72 h. The method, boiled down: as §3
The subject of another data set is Leishmania infantum. The experiment in a line: Antiparasitic activity against Leishmania infantum MHOM/ES/1993/BCN-99 after 3 days by Alamar blue assay. It is filed as functional, organism-based. Particulars: MHOM/ES/1993/BCN-99, 72 h. The procedure, abridged: as §3
Data set [12] has as its system Leishmania donovani. As to the kind of experiment: Drug uptake in Leishmania donovani at 5 uM after 15 mins at 28 degC by liquid scintillation counting. The format is ADME, organism-based. As to conditions: in vivo, 0.25 h. The procedure, abridged:
as §1

The subject of another data set is Leishmania braziliensis. As to the kind of experiment: Antiparasitic activity against Leishmania braziliensis MHOM/PE/03/LH2419 after 3 days by Alamar blue assay. The format is functional, organism-based. As to conditions: MHOM/PE/03/LH2419, 72 h. The method, boiled down: as §3
Data set [13] deals with Leishmania donovani. As to the kind of experiment: Drug uptake in Leishmania donovani at 5 uM after 15 mins at pH 8 by liquid scintillation counting. The format is ADME, organism-based. As to conditions: in vivo, pH 8, 0.25 h. The procedure, abridged:
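Parasites were incubated at 28°C with [14C]sitamaquine in HBS adjusted to various pHs, up to pH 8. Cells were chilled, then washed 10 min on ice in PBS with 100 μM sitamaquine and twice in PBS. Uptake was quantified by liquid scintillation counting of Triton X-100 lysates, with Bradford protein. Means of three independent experiments.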

Data set [14] concerns Leishmania donovani. The experiment in a line: Drug uptake in Leishmania donovani MHOM/ET/67/L82 assessed as reduction in fluorescence of LysoTracker Green by Flow cytometry analysis. It is filed as ADME, organism-based. As to conditions: in vivo. The procedure, abridged:
as §2

The test system of data set [15] is Leishmania donovani. As to the kind of experiment: Drug uptake in Leishmania donovani MHOM/IN/80/DD8 assessed as reduction in fluorescence of LysoTracker Green by Flow cytometry analysis. It is filed as ADME, organism-based. Particulars: in vivo. The method, boiled down: as §2
The subject of data set [16] is Leishmania donovani. The experiment in a line: Drug uptake in Leishmania donovani at 10 uM for 10 mins by flow cytometry in presence of ionophores monensin. The format is ADME, organism-based. As to conditions: in vivo.
The next data set concerns Leishmania sp. As to the kind of experiment: Antiparasitic activity against promastigotes of Leishmania sp. after 3 days by Alamar blue assay. The format is functional, organism-based. As to conditions: 72 h. The method, boiled down:
as §3

Data set [17] has as its system Leishmania tropica. As to the kind of experiment: Drug uptake in Leishmania tropica MHOM/SU/60/LCR-L39 assessed as reduction in fluorescence of LysoTracker Green by Flow cytometry analysis. It is filed as ADME, organism-based. Particulars: in vivo. The procedure, abridged: as §2

pEC50: −log10 of the molar value.

Turning to `CCN(CC)CCCCCCNc1cc(O[14CH3])cc2c(C)ccnc12.Cl.Cl`, the pEC50 was 5.41 with Leishmania major [1] and 5.37 with Leishmania major [4]. The results for the Drug uptake result in the data set on Leishmania donovani [2], in the data set with Leishmania major [3] and in the data set on Leishmania major [5] were “Active”, “Active” and “Not Active”, respectively.
For `CCN(CC)CCCCCCNc1cc(OC)cc2c(C)ccnc12.Cl.Cl`, the Drug uptake entry in the data set on Leishmania donovani [6] was “Not Active”; with Leishmania tropica [7], “Active”; in the data set on Leishmania donovani [8], “Not Active”; in the data set with Leishmania donovani [9], “Active”; with Leishmania donovani [12] it was “Active”; in the data set on Leishmania donovani [13], “Active”. The Drug uptake result in the data set on Leishmania donovani [14] is “Active”; in the data set on Leishmania donovani [15], “Active”; with Leishmania donovani [16], “Not Active”; in the data set on Leishmania tropica [17], “Active”. The pEC50 with Leishmania mexicana was 5.02; with Leishmania donovani [10] it was 5.02; in the data set on Leishmania tropica [11] it was 5.02; in the data set with Leishmania infantum, 5.02; in the data set with Leishmania braziliensis, 5.02; in the data set on Leishmania sp., 5.24.
